RAD52 inh: RAD52 DNA annealing inhibitors, primary screen, biochemical, FRET, single point, set 2. DNA repair protein RAD52 homolog (Homo sapiens), P43351. recombinant RAD52 DNA annealing, FRET fluorescence. inhibition, % at 18.7 µM. actives 0.46% (n = 360,000). AID 651710, 2012;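 active = every replicate showing at least 50% inhibition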
Target sequence (P43351 whole entry, looked up): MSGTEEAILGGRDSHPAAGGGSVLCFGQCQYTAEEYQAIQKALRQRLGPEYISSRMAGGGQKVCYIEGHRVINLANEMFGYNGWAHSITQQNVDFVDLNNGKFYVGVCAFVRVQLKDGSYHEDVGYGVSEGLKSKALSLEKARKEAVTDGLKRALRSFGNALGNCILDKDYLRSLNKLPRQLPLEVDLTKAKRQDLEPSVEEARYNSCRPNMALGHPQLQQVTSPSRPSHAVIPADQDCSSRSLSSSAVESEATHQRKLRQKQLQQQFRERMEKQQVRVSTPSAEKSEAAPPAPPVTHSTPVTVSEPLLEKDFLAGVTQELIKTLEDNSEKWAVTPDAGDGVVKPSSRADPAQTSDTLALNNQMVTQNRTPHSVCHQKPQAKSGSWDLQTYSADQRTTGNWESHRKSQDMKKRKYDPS
ERAP1 inh: human ERAP1 aminopeptidase inhibitors, primary screen, biochemical, single point, plate reader; Endoplasmic reticulum aminopeptidase 1 (Homo sapiens), Q9NZ08; recombinant ERAP1, Leu-AMC fluorescence, 60 min; inhibition, % at 10.7 µM; actives 0.15% (n = 340,000);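 active = mean replicate inhibition of at least 30%, or all replicates individually reaching that 30% level; inactive = mean below 30% and not every replicate reaching it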;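 note: 0% = neutral control wells and 100% = L-leucinethiol positive control wells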
S100A4 MyoIIA: inhibitors of S100A4-myosin IIA peptide binding, primary screen, biochemical, fluorescence polarization, TAMRA-MyoIIA peptide | inhibition, % at 10.7 µM | actives 0.14% (n = 360,000) | AID 652163, 2013;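 active = mean inhibition of at least 70% across replicates, with every replicate also reaching that level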
Target sequence (P26447 whole entry, looked up): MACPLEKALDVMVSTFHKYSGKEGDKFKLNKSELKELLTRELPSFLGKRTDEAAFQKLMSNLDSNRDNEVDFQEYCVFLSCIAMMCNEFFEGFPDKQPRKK
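Assay system: human S100A4 monomer with TAMRA-labelled myosin IIA peptide / Buffer or medium: Calcium-containing HEPES buffer, pH 7.2 / Reagent: TAMRA-labelled myosin IIA heavy-chain peptide probe, 5 nM / Compound: one dose per compound / Timing: polarization read 5 min after assay mix addition, stable 5–60 min / Benchmarks: neutral control DMSO, positive control TFP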
AF4-AF9 inh: inhibitors of AF4 peptide binding to AF9, primary screen, biochemical, AlphaScreen, biotin-AF4 peptide, FLAG-AF9, single point; Protein AF-9 (Homo sapiens), P42568; inhibition, % at 10 µM; actives 0.47% (n = 350,000);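 active = every replicate reaching a set inhibition limit, whatever the replicate mean, cut at about 25% in these data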;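 note: 0% = plate neutral control median and 100% = total signal loss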
GSIS activator: GLuc luminescence reporter in INS-1E cells, primary screen for activators of glucose-dependent secretion of insulin; AID 743287, 2014; actives 0.61% (n = 370,000); activation, % at 16.6 µM; INS-1E GLuc reporter insulin secretion, 2-3 h;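 active = lowest replicate activation of at least 40%, so every replicate reaches that level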;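 note: 0% = median of neutral control wells and 100% = median of IBMX positive control wells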
Active calls of the source: *; i = inactive; u = inconclusive; x = no result shown; ! = a repeat was not active. This is a sample that favours compounds with a hit; in the whole collection about 1.5% have one here.

SMILES	RAD52 inh	ERAP1 inh	S100A4 MyoIIA	AF4-AF9 inh	GSIS activator
O=C(Cc1cccnc1)N1CCCCN2[C@H](C1)[C@@H](c1ccc(/C=C/c3ccccc3)cc1)[C@@H]2CO	-10	5	-1	18	-3
Cc1sc2ccccc2c1CC1=NCCN1	12	2	-2	u	-2
FC(F)(F)CN1C[C@@H]2C(c3ccc(Br)cc3)[C@H](C1)N2CC1CC1 (stereo partly drawn)	x	x	x	x	3
CN1C2CCC1C(C(=O)O)C(O)C2 (stereo not drawn)	-7	-2	-4	x	20
CCNc1nc(Cl)nc(NC(C)C)n1	x	x	x	x	71*
CC1CC(OC(=O)c2ccccc2)CC(C)N1C (stereo not drawn)	x	x	x	x	5
CCOc1cc2c(cc1OCC)-n1cccc1C(c1cc(C)c(OC)cc1C)NC2 (stereo not drawn)	-4	2	-1	5	-14
COC(=O)C[C@@H]1CC[C@H]2NC[C@@H](O)COC[C@@H]2O1	x	x	x	x	-10
O=C(Cc1ccccn1)N1CCCCN2[C@H](CO)[C@H](c3ccc(-c4ccccc4F)cc3)[C@@H]2C1	5	2	-1	-5	0
Cc1ccccc1NC(=NCCCN1CC1)Nc1ccccc1C	-5	2	0	78*	x
CSc1nc(Cl)c(Br)c(N2CC2)n1	19	-1	5	2	8
C=CCSc1nc2c(c(-c3ccsc3)c1C#N)CN(C)CC2	-32	x	0	5	46*
CCOC(=O)[C@]12Cc3cc(OC)ccc3[C@H]1N(C1CCCCC1)C(=O)c1cc(OC)ccc12	-15	x	-7	-22	325*
O=c1ccc2cc(O[C@@H]3O[C@H](CO)[C@@H](O)[C@H](O)[C@H]3O)c(O)cc2o1	-8	154*	3	-4	x
CC(C)NC(=O)N1CC2C(c3ccccc3)C(C1)N2C (stereo not drawn)	x	x	x	x	16
CC=Cc1ccc2n(c1=O)C[C@@H]1[C@@H](CO)[C@H](C(=O)OC)[C@H]2N1S(=O)(=O)c1ccccc1C (mixture of isomers)	56*	-1	-13	2	2
Clc1ccc(COC(Cn2ccnc2)c2ccc(Cl)cc2Cl)c(Cl)c1 (stereo not drawn)	1	1	1	6	49*!
FC(F)(F)CN1C[C@@H]2N[C@H](C1)C2c1ccc(Br)cc1 (stereo partly drawn)	x	x	x	x	-15
COC(=O)C1C(OC(=O)c2ccccc2)CC2CCC1[N+]2(C)C (stereo not drawn)	-3	51*	-1	x	6
O=C(Cc1ccccc1)N1CCCCN2[C@H](C1)[C@@H](c1ccc(C#Cc3ccccc3)cc1)[C@@H]2CO	-15	-2	4	-4	-6
N#Cc1c(N2CCNCC2)nc(-c2ccco2)c2c1CCCC2	18	45*	-10	4	x
CCN(CC)c1ccc(N=Cc2c(O)n(Cc3ccccc3)c(=O)[nH]c2=O)cc1	x	x	x	x	41*
O=C(c1cccc2ccccc12)C1CCCN(Cc2ccon2)C1 (stereo not drawn)	-11	-2	-1	-5	40*
CC(=NC(C)c1ccccc1)c1c(O)[nH]c(=O)[nH]c1=O (stereo not drawn)	x	x	x	x	104*
COC(=O)[C@@H]1N[C@@H]2c3ccc(C4=CCCC4)c(=O)n3C[C@@H]2[C@H]1CO	-68	-1	-1	0	-3
SMILES	RAD52 inh	ERAP1 inh	S100A4 MyoIIA	AF4-AF9 inh	GSIS activator
CCOC(=O)C1C(OC(=O)c2ccccc2)CC2CCC1N2C (stereo not drawn)	-8	-6	-4	x	41*
CC(C)NC(=O)N1C[C@@H]2N[C@H](C1)C2c1ccccc1 (stereo partly drawn)	x	x	x	x	-10
CN(C)c1ccc(NC(=O)CN2C(=O)CN=C(c3ccccc3)c3cc(Cl)ccc32)cc1	1	4	-3	27*	x
CC=Cc1ccc2n(c1=O)C[C@H]1[C@H](CO)[C@@H](C(=O)OC)[C@@H]2N1S(=O)(=O)c1ccccc1C (mixture of isomers)	53*	-2	4	1	2
CC=Cc1ccc2n(c1=O)C[C@@H]1[C@@H](CO)[C@H](C(=O)OC)[C@H]2N1C(=O)CC1CC1 (mixture of isomers)	-2	2	-1	3	5
CCC(=O)C(CCN1CCOCC1)(c1ccccc1)c1ccccc1	3	x	2	-1	-1
S=C=Nc1cccc(C2(N3CCCCC3)CCCCC2)c1	84*	-2	3	9	-3
COc1ccc(OC(=O)N(C)C[C@H]2OCc3ccccc3-c3c(n(C)c4ccccc34)C(=O)N([C@@H](C)CO)C[C@@H]2C)cc1	21	1	6	7	-14
Cc1[nH]c2ccc(OC(F)(F)F)cc2c1CCNCc1cccc([N+](=O)[O-])c1	-7	-2	0	u	-19
C[N+](C)(C)CC1CCCc2ccccc2C1=O (stereo not drawn)	-16	20	-3	-1	-9
C=CCN1[C@@H]2CN(C(=O)NC(C)C)C[C@H]1C2c1ccc(Br)cc1 (stereo partly drawn)	x	x	x	x	0
O=C1C(Cl)=CC(=Nc2ccc(O)cc2)C=C1Cl	-9	4	-2	36*	31
C[N+]1(CC2COC(c3ccco3)O2)CCCCC1 (stereo not drawn)	-4	80*	-5	-2	14
O=C(Cc1cccnc1)N1CCCCN2[C@@H](CO)[C@@H](c3ccc(C#CC4(O)CCCC4)cc3)[C@@H]2C1	-4	3	98*	-4	22
COP(=O)(NC(=O)C(Cl)(Cl)Cl)OC	-11	4	12	27*	11
Cc1cccc2nc(-c3ccccc3)c(-c3ccc(CN4CCC(n5c(=O)[nH]c6cc(Cl)ccc65)CC4)cc3)nc12	-18	-1	-9	x	42*
CC1=NCCc2c1[nH]c1cc(O)ccc21	i	53*	-14	0	10
Cc1nn(Cc2ccc(Cl)cc2Cl)c(Cl)c1C(=O)Nc1ccc(OC(F)F)cc1	x	x	x	x	71*
Cc1nn(Cc2ccc(Cl)cc2Cl)c(Cl)c1C(=O)O	-13	-4	-5	-2	13
Cc1cc(Cl)ccc1C(=O)C1CCCN(Cc2ccon2)C1 (stereo not drawn)	-8	2	6	2	8
C=CCN1[C@@H]2CN(S(C)(=O)=O)C[C@H]1C2c1ccccc1 (stereo partly drawn)	x	x	x	x	1
O=C(Cc1cccnc1)N1CCCCN2[C@@H](CO)[C@H](c3ccc(C#CC4CC4)cc3)[C@@H]2C1	10	4	7	1	x
CN1C2CCC1C(C(=O)O)C(OC(=O)c1ccccc1)C2 (stereo not drawn)	-15	-3	0	x	40*

Screens deposited in PubChem by Broad Institute.
